Sampled rows, rich in hits. Any-hit rate of the full collection: about 2.9%.
PGC1a acetyl inh: inhibitors of PGC1a acetylation signal, primary screen, cell-based, U2OS, AlphaScreen, inhibitor mode. AlphaScreen anti-acetyl-lysine; with virally co-expressed GCN5 acetyltransferase. actives 0.17% (n = 350,000). inhibition, % at 15.6 µM;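 active = every replicate shows inhibition of at least 40%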;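 also: 0% = neutral control wells and 100% = positive control wells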
Vif imaging: HIV Vif self-association inhibitors, primary screen, imaging, HEK293T, single point; HEK293T cells, Vif self-association by quenched fluorescence, 24 h; AID 602346, 2012; inhibition, % at 7.49 µM; actives 0.35% (n = 340,000); in the data active = inhibition above about 50%, passing the limit was not always enough
Cneo AK release: Cryptococcus neoformans cell lysis inducers, primary screen, AK release luminescence, single concentration; C. neoformans lysis, adenylate kinase release luminescence, 4 h; normalised: neutral wells 0, clomiphene wells 100; lysis activity, % at 15 µM; actives 0.2% (n = 360,000); AID 651654, 2012;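 active = mean lysis activity across replicates of at least 80%, whatever share of replicates individually reach that level; inactive = mean lysis activity below 80%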
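Assay system: Cryptococcus neoformans yeast cells / Dosing: single-point compound dose / Timing: 4 h at 37 °C static, read 1 h later / Measured by: luminescence of released adenylate kinase using an AK detection reagent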
PglD inh: C. jejuni PglD acetyltransferase inhibitors, primary screen, biochemical, DTNB colorimetric, single point | UDP-N-acetylbacillosamine N-acetyltransferase PglD (Campylobacter jejuni) | purified PglD enzyme, DTNB colorimetric CoA detection | inhibition, % at 12.5 µM | actives 0.098% (n = 360,000) | AID 602405, 2012; in the data active = inhibition above about 16%, passing the limit was not always enough
rRNA inh HTS: reduced GFP signal of wild-type E. coli, primary screen, bacterial rRNA inhibitor project, GFP/RFP fluorescence, OD600, single point; E. coli WT GFP vs humanized-ribosome RFP mutants, 24 h; active compounds read low; DMSO median 0, no signal -100; actives 1.6% (n = 350,000); GFP signal change (wild-type ribosome), % (concentration not given with the values);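 active = significant combined selectivity score with lowered wild-type GFP, culture density cut under 30%, mutant RFP and density less affected; inactive = any of these conditions unmet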
FGF22 binding: binders of human FGF22 protein, primary screen, FGF22 synaptogenesis inhibitor project, biophysical, thermal shift, single point; recombinant FGF22 thermal shift, SYPRO orange fluorescence; percent of sucrose octasulfate shift, DMSO zero; activity (Tm shift, normalised), % at 9.99 µM; actives 1.5% (n = 340,000); Fibroblast growth factor 22 (Homo sapiens), Q9HCT0;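 active = mean Tm shift, scaled 0 neutral to 100 positive control, at about 1.3% or above, every replicate too, limit read from the data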
Target sequence (Q9HCT0 whole entry, looked up): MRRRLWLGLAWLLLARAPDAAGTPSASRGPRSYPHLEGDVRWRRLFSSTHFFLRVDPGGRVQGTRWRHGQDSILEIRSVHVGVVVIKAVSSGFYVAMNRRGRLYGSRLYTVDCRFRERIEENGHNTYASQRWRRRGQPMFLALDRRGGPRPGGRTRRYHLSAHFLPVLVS
* = called active by the depositor; . = not tested or not shown.

SMILES | PGC1a acetyl inh | Vif imaging | Cneo AK release | PglD inh | rRNA inh HTS | FGF22 binding
COC(=O)CC1C(=O)NCCN1C(=S)NC(=O)C(c1ccccc1)c1ccccc1 (configuration not stated) | . | 3 | . | . | -26* | 0
C[C@@H]1CN([C@H](C)CO)C(=O)Cc2cc(NC(=O)C3CCCCC3)ccc2O[C@H]1CN(C)Cc1ccc(C(F)(F)F)cc1 | -5 | . | 2 | 3 | -3 | 0
O=C(NCC(c1ccc(F)cc1)N1CCOCC1)c1cc(F)c(F)c(F)c1F (configuration not stated) | . | -3 | . | . | . | 43*
CN(C)C(=O)C[C@H]1C[C@@H]2c3cc(NC(=O)c4ccc5c(c4)OCO5)ccc3O[C@@H]2[C@H](CO)O1 | 2 | . | 14 | 1 | 0 | 0
CNC[C@H]1Oc2ccc(N(C)C)cc2C(=O)N(C)C[C@H]1C | . | . | . | . | -1 | .
O=C(C[C@H]1CC[C@H]2[C@@H](COC[C@@H](O)CN2S(=O)(=O)c2cccc(Cl)c2)O1)NC1CCC1 | -6 | . | -2 | 5 | -3 | 0
COc1ccccc1N1CCN(/N=C/c2cccc(O)c2)CC1 | . | -3 | . | . | 9 | 44*
COc1cc(NC(=S)Nc2ncccc2C)cc(OC)c1OC | . | -1 | 0 | 5 | -21* | 0
Cc1cc(C(=O)Nc2cccc3c2O[C@H](CN(C)S(=O)(=O)c2c(C)noc2C)[C@H](C)CN([C@H](C)CO)C3=O)n(C)n1 | 1 | . | -2 | -11 | -1 | 0
C[C@@H]1CN([C@@H](C)CO)C(=O)c2cc(-c3ccc(F)cc3)cnc2O[C@H]1CN(C)CC1CCCC1 | -12 | . | -2 | -1 | 8 | 0
O=C1COc2ccc(C(=O)COC(=O)CNC(=O)c3ccco3)cc2N1 | . | 0 | . | . | 15 | 43*
O=C(C[C@@H]1CC[C@@H]2[C@H](COC[C@H](O)CN2C(=O)c2cccnc2)O1)NCc1ccccc1 | 6 | . | 0 | 0 | 4 | 0
Cc1ccc(NC(=O)CN2C(=O)S/C(=C\c3cccn3-c3cccc(C(=O)O)c3)C2=O)cc1C | 5 | -5 | . | . | 15 | 0
C[C@@H]1CCCCO[C@@H](CN(C)C(=O)Cc2ccccc2)[C@H](C)CN([C@H](C)CO)C(=O)c2cc(NS(=O)(=O)c3ccc(Cl)cc3)ccc2O1 | -18 | . | -1 | 2 | -3 | 1
Cc1cc(Br)c(OCc2ccc(C(=O)N/N=C/c3ccc[nH]3)cc2)c(Br)c1 | 87* | -11 | 2 | 1 | -8 | 0
CSc1cccc(NC(=S)NC(=O)CCc2ccccc2)c1 | 3 | 2 | 44 | -1 | -20 | 0
CO[C@@H]1CN(C)C(=O)c2ccc(NC(=O)NC(C)C)cc2OC[C@@H](C)N(Cc2ccccc2)C[C@@H]1C | -3 | . | -2 | 1 | -3 | 0
Cc1ccc(-c2ccc3c(c2)O[C@H](CN(C)S(C)(=O)=O)[C@@H](C)CN([C@H](C)CO)S3(=O)=O)cc1 | -5 | . | -6 | -2 | -2 | 0
Cc1cc2ccccn2c1C(=O)Nc1cccc(Cl)c1 | 13 | 0 | . | . | -33* | 0
CN1C(=O)c2cc(NC(=O)c3cscn3)ccc2OC[C@@H]2O[C@@H](CC(=O)N3CCOCC3)CC[C@H]21 | -1 | . | -3 | 0 | 3 | 0
O=S(=O)(c1ccccc1)N1CC[C@@H]2[C@H](CO)Nc3ccc(C#CC4CCCCC4)cc3[C@@H]21 | . | . | . | . | 3 | .
CCCC(=O)Nc1ccc2c(c1)C(=O)N(C)C[C@@H](OC)[C@H](C)CN(C(=O)CN(C)C)[C@H](C)CO2 | 4 | . | -3 | -2 | 2 | 0
CC(=O)Nc1nc2ccccc2n1Cc1ccccc1Cl | -32 | -3 | . | . | -23* | 0
C[C@@H]1CCCCO[C@@H](CN(C)C)[C@H](C)CN([C@@H](C)CO)C(=O)c2cc(N(C)C)ccc2O1 | . | . | . | . | 4 | .
COc1ccc2c3c(n(C)c2c1)[C@H](CO)N(C(=O)C1CCC1)CC31CN(C)C1 | 5 | . | . | . | 2 | 0
SMILES | PGC1a acetyl inh | Vif imaging | Cneo AK release | PglD inh | rRNA inh HTS | FGF22 binding
CCOC(=O)Sc1nc2ncncc2[nH]1 | -6 | 4 | 0 | 1 | 12 | 43*
O=S(=O)(c1ccc(Cl)c(NC(=S)Nc2cccc(O)c2)c1)N1CCOCC1 | 0 | 2 | 3 | 4 | 3 | 1.7*
CO[C@@H]1CN(C)C(=O)c2cc(NC(=O)C3CCCC3)ccc2OC[C@H](C)NC[C@@H]1C | . | . | -1 | -1 | 3 | 0
CN(C)C(=O)C[C@H]1C[C@@H]2c3cc(NC(=O)C4CCC4)ccc3O[C@@H]2[C@H](CO)O1 | 15 | . | 7 | -2 | 1 | 0
CC(=O)N(C)C[C@@H]1Oc2cc(/C=C/c3ccccc3)ccc2S(=O)(=O)N([C@@H](C)CO)C[C@H]1C | -2 | . | -6 | -12 | -6 | 0
O=C(O)CSc1ccc(Oc2ccc(SCC(=O)O)cc2)cc1 | 15 | 16 | -30 | -4 | 24 | 43*
Cn1c(=O)c(/C=C/c2ccccc2)nc2ccccc21 | . | -9 | . | . | . | .
O=C(COC(=O)/C=C/c1ccccc1[N+](=O)[O-])Nc1ccc(S(=O)(=O)N2CCOCC2)cc1 | 7 | 6 | 0 | -3 | -8 | 43*
O=C(CCN1C(=O)c2cccc3cccc(c23)C1=O)Nc1ccccc1 | -6 | -6 | 0 | 0 | . | 43*
O=C(C[C@@H]1CC[C@@H](NS(=O)(=O)c2ccc(F)cc2)[C@H](CO)O1)NC1CCC1 | 12 | . | 1 | 3 | 1 | 0
COc1cccc(-c2cc(=O)c3cc(NC(=O)c4ccccc4)ccc3[nH]2)c1 | . | 194* | 1 | -3 | 7 | 0
O=C(c1cccc(F)c1)N1CC(=O)N2[C@H](C1)[C@H](c1ccc(-c3ccccc3)cc1)[C@@H]2CO | . | . | . | . | 0 | .
CC(C)N(C(=O)Nc1ccc2nsnc2c1)C(C)C | . | . | . | . | -16* | 0
CC(Oc1ccccc1)C(=O)Nc1nnc(S(=O)(=O)N2CCCCC2)s1 (configuration not stated) | -1 | -4 | 0 | 5 | -3 | 0
COc1ccc(C(=O)Nc2cc(OC)c(NC(=O)Nc3ccccc3)cc2OC)cc1 | . | 73* | -2 | 6 | -12 | 0

Assay outcomes as filed in PubChem BioAssay.
